From ChEMBL document CHEMBL3112548, “Synthesis and biological evaluation of novel tetrahydro-β-carboline derivatives as antitumor growth and metastasis agents through inhibiting the transforming growth factor-β signaling pathway” (J Med Chem, 2014)
Calls of active or inactive are those of the source. No cut-off for these calls is given here.

Key:
A549 [1] = assay: Antitumor activity against human A549 cells xenografted in nude mouse assessed as suppression of tumor volume at 20 mg/kg, ip qd for 60 days measured up to 60 days; format: functional, organism-based; design: dose 20 mg/kg
In short: (§1)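 Nude mice (5 weeks old, acclimated 1 week) given 5 × 10^5 A549 cells in PBS subcutaneously; at ~10 mm tumor diameter, 15 mice size-matched into three groups (n = 5): DMSO vehicle, 5.0 mg/kg or 20 mg/kg ip in 50 μL DMSO daily for 60 days. Body weight and tumor dimensions measured daily; volume = 0.52 × AB².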

Mus musculus [2] = assay: Toxicity in nude mouse xenografted with human A549 cells assessed as body weight change at 20 mg/kg, ip qd for 60 days measured up to 60 days; format: organism-based; design: dose 20 mg/kg, route intraperitoneal; settings: in vivo, 1440 h; in short: as §1
[3] = Antiproliferative activity against human PC9 cells at 10 uM after 48 hrs by SRB assay; format: functional; settings: PC-9, 48 h
In short: (§2)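 SRB assay: 1 × 10^4 cells per well in 96-well plates exposed to compound 48 h; fixed with 10% TCA, stained 30 min at room temperature, washed with 1% acetic acid, dye dissolved in 10 mM Tris base, OD 510 nm. Percent inhibition = decrease in absorbance relative to DMSO control wells.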

[4] = molecular target: TGF-beta receptor type-1 (Homo sapiens) (UniProt P36897); assay: Inhibition of TGFbetaR1-mediated smad phosphorylation in human HaCaT cells at 1 uM measured within 24 hrs by dual-luciferase reporter gene assay
[5] = Antiproliferative activity against human PC9 cells after 48 hrs by SRB assay; format: functional, cell-based; settings: PC-9, 48 h; in short: as §2
[6] = Antiproliferative activity against human H1299 cells after 48 hrs by SRB assay; format: functional, cell-based; settings: NCI-H1299, 48 h; in short: as §2
A549 [7] = assay: Antiproliferative activity against human A549 cells after 48 hrs by SRB assay; format: functional, cell-based; settings: A549, 48 h; in short: as §2
[8] = Antimigratory activity against human H1299 cells assessed as inhibition of cell migration after 12 to 24 hrs by transwell migration assay; format: functional, cell-based; settings: NCI-H1299
In short: (§3)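 Transwell chambers, 8 μm pore filters; 5 × 10^5 cells in DMEM in top chamber with compound, 10% FBS medium below, 37 °C, 5% CO2; after 12−24 h non-migrated cells swabbed off, migrated cells fixed, stained with 0.2% crystal violet in PBS and counted in five random 10× fields per membrane. Means ± SD.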

A549 [9] = assay: Antimigratory activity against human A549 cells assessed as inhibition of cell migration after 12 to 24 hrs by transwell migration assay; format: functional, cell-based; in short: as §3
Mus musculus [10] = assay: Toxicity in nude mouse xenografted with human A549 cells assessed as body weight change at 5 mg/kg, ip qd for 60 days measured up to 60 days; format: organism-based; design: dose 5 mg/kg, route intraperitoneal; settings: in vivo, 1440 h; in short: as §1
A549 [11] = assay: Antimigratory activity against human A549 cells assessed as decrease in cell migration after 12 hrs by wound healing assay; settings: A549, 12 h
A549 [12] = assay: Antiproliferative activity against human A549 cells assessed as cell viability at 1 uM after 12 hrs by SRB assay; format: functional, cell-based
[13] = Antimigratory activity against human H1299 cells assessed as decrease in cell migration after 12 hrs by wound healing assay; settings: NCI-H1299, 12 h
A549 [14] = assay: Antitumor activity against human A549 cells xenografted in nude mouse assessed as suppression of tumor volume at 5 mg/kg, ip qd for 60 days measured up to 60 days; format: functional, organism-based; design: dose 5 mg/kg; in short: as §1
NCI-H1299 [15] = assay: Antiproliferative activity against human H1299 cells assessed as cell viability at 1 uM after 12 hrs by SRB assay; format: functional, cell-based
NCI-H1299 [16] = assay: Antimigratory activity against human H1299 cells assessed as reduction in distance at 1 uM after 24 hrs by time-lapse video microscopy; format: functional, cell-based
In short: (§4)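 H1299 cells (5 × 10^4) in 30 mm dishes pretreated with or without compound for 24 h, then tracked by time-lapse microscopy, one frame per 10 min over 10 h; eight random cells per condition; migration distance and speed taken from track plots. Means ± SD, Student's t test.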

NCI-H1299 [17] = assay: Antimigratory activity against human H1299 cells assessed as reduction of cell velocity at 1 uM after 24 hrs by time-lapse video microscopy; format: functional, cell-based; in short: as §4
4T1 = assay: Antitumor activity against mouse 4T1 cells expressing luciferase allograted in ip dosed Balb/c mouse assessed as suppression of tumor volume compound administered for 20 days measured after 20 days; format: functional, organism-based
In short: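 Female Balb/c mice (6 weeks old) given 5 × 10^4 4T1-luciferase cells into mammary fat pad; after 7 days (~5 mm tumors) 24 mice randomized into DMSO vehicle, 1.0 or 5.0 mg/kg/day ip groups; after 20 days tumor burden quantified as bioluminescence by in vivo imaging. Body weight measured daily. Mean ± SD.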

TGF-beta receptor type-1 (Homo sapiens), sequence (P36897 whole entry, looked up): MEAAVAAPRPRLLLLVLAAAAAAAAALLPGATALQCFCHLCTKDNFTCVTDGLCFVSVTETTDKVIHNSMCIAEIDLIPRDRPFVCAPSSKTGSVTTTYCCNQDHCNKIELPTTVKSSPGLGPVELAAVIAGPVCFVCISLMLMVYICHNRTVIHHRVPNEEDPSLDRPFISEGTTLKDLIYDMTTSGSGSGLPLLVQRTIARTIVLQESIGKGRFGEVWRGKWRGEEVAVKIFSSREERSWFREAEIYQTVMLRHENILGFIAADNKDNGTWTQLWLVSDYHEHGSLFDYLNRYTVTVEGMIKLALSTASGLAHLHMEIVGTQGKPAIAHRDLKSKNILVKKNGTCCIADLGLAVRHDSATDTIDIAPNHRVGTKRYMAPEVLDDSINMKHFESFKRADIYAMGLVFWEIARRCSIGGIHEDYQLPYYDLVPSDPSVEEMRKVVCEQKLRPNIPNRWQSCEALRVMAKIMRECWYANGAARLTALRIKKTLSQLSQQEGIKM

COc1cc2ncnc(Nc3ccc(F)c(Cl)c3)c2cc1OCCCN1CCOCC1 [GEFITINIB]
Activity (A549 [1]): Active
Activity (Mus musculus [2]): Toxic

O=C(Cc1ccccc1)N1CCc2c([nH]c3ccc(Br)cc23)C1
inhibition at 10 µM [3]: 47%

O=C(Cc1ccc(O)c(O)c1)N1CCc2c([nH]c3ccccc23)C1
inhibition [4]: 21%
inhibition at 10 µM [3]: 26%

O=C(c1ccccn1)N1CCc2c([nH]c3ccccc23)C1
inhibition [4]: 1.1%
inhibition at 10 µM [3]: 4%

CCN(CC)c1ccc(CC(=O)N2CCc3c([nH]c4ccccc34)C2)cc1
inhibition [4]: 49%
inhibition at 10 µM [3]: 18%

Nc1ccc(CC(=O)N2CCc3c([nH]c4ccccc34)C2)cc1
inhibition [4]: 18.1%
inhibition at 10 µM [3]: 8%

NC(C(=O)N1CCc2c([nH]c3ccccc23)C1)c1ccccc1 (stereo unspecified)
inhibition [4]: 10.9%
inhibition at 10 µM [3]: 11%

CC(C)(C)OC(=O)NC(Cc1ccccc1)C(=O)N1CCc2c([nH]c3ccccc23)C1 (stereo unspecified)
inhibition [4]: 44.3%
inhibition at 10 µM [3]: 0%

CCC1c2[nH]c3ccccc3c2CCN1C(=O)Cc1ccccc1 (stereo unspecified)
inhibition [4]: 52.1%
inhibition at 10 µM [3]: 24%

O=C(Cc1ccccc1)N1CCc2c([nH]c3ccccc23)C1c1ccccc1 (stereo unspecified)
inhibition [4]: 10.3%
inhibition at 10 µM [3]: 10%

O=C(Cc1ccc(O)cc1)N1CCc2c([nH]c3ccccc23)C1
inhibition [4]: 64.2%
inhibition at 10 µM [3]: 39%

O=C(N1CCc2c([nH]c3ccccc23)C1)C(O)(c1ccccc1)c1ccccc1
inhibition [4]: 12.3%
inhibition at 10 µM [3]: 0%

CC(C)(C)OC(=O)NC(C(=O)N1CCc2c([nH]c3ccccc23)C1)c1ccccc1 (stereo unspecified)
inhibition [4]: 58.8%
inhibition at 10 µM [3]: 31%

O=C(Cc1ccc(F)cc1)N1CCc2c([nH]c3ccccc23)C1
inhibition [4]: 11.8%
inhibition at 10 µM [3]: 21%

O=C(Cc1ccccc1)N1CCc2c([nH]c3ccc(F)cc23)C1
IC50 [5]: 7.09 µM
IC50 [6]: 6.19 µM
inhibition at 10 µM [3]: 78%
IC50 (A549 [7]): 4.85 µM

O=C(c1cccs1)N1CCc2c([nH]c3ccccc23)C1
inhibition [4]: 2.2%
inhibition at 10 µM [3]: 9%

O=C(Cc1ccc(CBr)cc1)N1CCc2c([nH]c3ccccc23)C1
inhibition [4]: 50.1%
inhibition at 10 µM [3]: 26%

O=C(Cc1ccccc1O)N1CCc2c([nH]c3ccccc23)C1
inhibition [4]: 19.7%
inhibition at 10 µM [3]: 33%

O=C(CCc1ccccc1)N1CCc2c([nH]c3ccccc23)C1
inhibition [4]: 31.1%
inhibition at 10 µM [3]: 48%

O=C(O)CC1c2[nH]c3ccccc3c2CCN1C(=O)Cc1ccccc1 (stereo unspecified)
inhibition [4]: 4.1%
inhibition at 10 µM [3]: 9%

CC1c2[nH]c3ccc(O)cc3c2CCN1C(=O)Cc1ccccc1 (stereo unspecified)
inhibition [4]: 11.2%
inhibition at 10 µM [3]: 8%

NC(=O)c1ccc(-c2nc(-c3ccccn3)c(-c3ccc4c(c3)OCO4)[nH]2)cc1 [SB-431542]
IC50 [8]: 0.5 µM

O=C(Cc1ccc(Cl)cc1)N1CCc2c([nH]c3ccccc23)C1
inhibition [4]: 7.9%
inhibition at 10 µM [3]: 33%

O=C(c1ccccc1)N1CCc2c([nH]c3ccccc23)C1
inhibition [4]: 9.5%
inhibition at 10 µM [3]: 7%

O=C(Cc1cccc(O)c1)N1CCc2c([nH]c3ccccc23)C1
inhibition [4]: 29.1%
inhibition at 10 µM [3]: 11%

O=C(C(O)c1ccccc1)N1CCc2c([nH]c3ccccc23)C1 (stereo unspecified)
inhibition [4]: 12.9%
inhibition at 10 µM [3]: 28%

O=Cc1ccc(CC(=O)N2CCc3c([nH]c4ccccc34)C2)cc1
inhibition [4]: 11.8%
inhibition at 10 µM [3]: 21%

COC(=O)CC1c2[nH]c3ccccc3c2CCN1C(=O)Cc1ccccc1 (stereo unspecified)
inhibition [4]: 18.2%

O=C(Cc1ccccc1)N1CCc2c([nH]c3ccccc23)C1
IC50 (A549 [9]): < 0.5 µM
Activity (Mus musculus [10]): Toxic
IC50 (A549 [11]): 0.1 µM
IC50 [5]: 5.87 µM
IC50 [6]: 8.07 µM
Activity (A549 [12]): Active
IC50 [8]: < 0.5 µM
IC50 [13]: 0.1 µM
Activity (A549 [14]): Active
inhibition [4]: 72.4%
Activity (NCI-H1299 [15]): Active
Activity (NCI-H1299 [16]): Active
Activity (NCI-H1299 [17]): Active
inhibition at 10 µM [3]: 59%
IC50 (A549 [7]): 7.9 µM
Activity (4T1): Dose-dependent effect
